Results as given in ChEMBL document CHEMBL2384915, “Design, synthesis and biological evaluation of novel 3,4,5-trisubstituted aminothiophenes as inhibitors of p53-MDM2 interaction. Part 2” (Bioorg Med Chem, 2013).

Experiments:
[1] = tested on: PC-3; test: Cytotoxicity against human p53 deficient PC3 cells after 72 hrs by SRB assay; format: functional, cell-based; conditions: PC-3, 72 h
How it was run: (§1)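 Seeded cells cultured overnight, then exposed to serial compound concentrations for 72 h. Fixed with 10% (w/v) TCA at 4 °C for 1 h, stained 30 min with 0.4% SRB in 1% acetic acid, washed with 1% acetic acid, and bound dye extracted with unbuffered Tris base. Absorbance read at 515 nm; inhibition computed versus untreated controls. IC50 derived by Logit method, mean of at least two independent tests.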

[2] = tested on: A549; test: Cytotoxicity against human A549 cells expressing wild type p53 after 72 hrs by SRB assay; format: functional, cell-based; conditions: A549, 72 h; how it was run: as §1
[3] = target: Tumour suppressor p53/oncoprotein Mdm2 (Homo sapiens, UniProt Q00987); test: (§2) Inhibition of p53/MDM2 (1 to 118) (unknown origin) interaction after 1 hr by fluorescence polarization assay; format: protein assay
Sequence of Tumour suppressor p53/oncoprotein Mdm2 (Homo sapiens, UniProt Q00987) (P04637 whole entry): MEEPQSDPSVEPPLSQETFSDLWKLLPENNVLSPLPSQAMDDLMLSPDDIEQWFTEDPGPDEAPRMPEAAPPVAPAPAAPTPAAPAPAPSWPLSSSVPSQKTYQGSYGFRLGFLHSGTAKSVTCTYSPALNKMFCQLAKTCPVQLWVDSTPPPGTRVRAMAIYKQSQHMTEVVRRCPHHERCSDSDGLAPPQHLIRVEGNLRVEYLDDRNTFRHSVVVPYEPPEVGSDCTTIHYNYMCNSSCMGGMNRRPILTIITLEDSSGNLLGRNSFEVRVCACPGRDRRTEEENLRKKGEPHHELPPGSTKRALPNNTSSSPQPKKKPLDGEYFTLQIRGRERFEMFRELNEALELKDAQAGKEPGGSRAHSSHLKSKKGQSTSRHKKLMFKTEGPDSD
Sequence of Tumour suppressor p53/oncoprotein Mdm2 (Homo sapiens, UniProt Q00987) (Q00987 whole entry): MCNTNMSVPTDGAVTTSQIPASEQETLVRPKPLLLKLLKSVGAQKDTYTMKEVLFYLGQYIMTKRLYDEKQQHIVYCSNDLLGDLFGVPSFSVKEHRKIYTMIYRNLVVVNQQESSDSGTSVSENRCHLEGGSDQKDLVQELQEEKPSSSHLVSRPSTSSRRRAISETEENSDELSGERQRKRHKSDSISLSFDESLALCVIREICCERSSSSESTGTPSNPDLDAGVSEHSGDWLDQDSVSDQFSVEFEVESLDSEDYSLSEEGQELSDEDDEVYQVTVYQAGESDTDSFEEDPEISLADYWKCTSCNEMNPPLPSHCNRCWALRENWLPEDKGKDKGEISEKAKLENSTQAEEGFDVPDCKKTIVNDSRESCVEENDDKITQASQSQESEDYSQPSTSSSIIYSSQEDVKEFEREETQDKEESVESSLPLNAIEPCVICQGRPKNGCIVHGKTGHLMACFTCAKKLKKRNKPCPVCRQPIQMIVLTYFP

[4] = tested on: A549; test: Selectivity ratio of IC50 for human p53 deficient PC3 cells to IC50 for human A549 cells expressing wild type p53; format: functional
[5] = target: Tumour suppressor p53/oncoprotein Mdm2 (Homo sapiens, UniProt P04637+Q00987); test: as §2; format: protein assay
Sequence of Tumour suppressor p53/oncoprotein Mdm2 (Homo sapiens, UniProt P04637+Q00987) (P04637 whole entry): as the sequence (P04637 whole entry) above
Sequence of Tumour suppressor p53/oncoprotein Mdm2 (Homo sapiens, UniProt P04637+Q00987) (Q00987 whole entry): as the sequence (Q00987 whole entry) above

Question: COC(=O)c1c(N)sc(-c2ccc(Cl)cc2)c1-c1ccc(Cl)cc1 was tested. Which IC50 [1] did it give?
Answer: The IC50 was 2.78 µM.

Question: And the IC50 [2]?
Answer: Its IC50 is 5.04 µM.

Question: What does the source list for Nc1sc(-c2ccc(Cl)cc2)c(-c2ccc(Cl)cc2)c1C(=O)NC1CC1?
Answer: IC50 [1]: 3.68 µM; IC50 [2]: 1.95 µM

Question: For Nc1sc(-c2ccc(Cl)cc2)c(-c2ccc(Cl)cc2)c1C(=O)NC1CCCCC1, which IC50 [1] is on record?
Answer: Its IC50 is 7.3 µM.

Question: What about the IC50 [2] of the same molecule?
Answer: Its IC50 is 2.41 µM.

Question: Which results are given for Nc1sc(-c2ccc(Cl)cc2)c(-c2ccc(Cl)cc2)c1C(=O)N1CCCC1?
Answer: IC50 [1]: 6.22 µM; IC50 [2]: 0.89 µM

Question: For Nc1sc(-c2ccccc2)c(-c2ccc(Cl)cc2)c1C(=O)NCc1ccccc1, which IC50 [1] is on record?
Answer: Its IC50 is 22.8 µM.

Question: And the Ki [3]?
Answer: Its Ki is 1.14 µM.

Question: And the IC50 [2]?
Answer: The IC50 was 8.51 µM.

Question: Which results are given for Nc1sc(-c2ccc(F)cc2)c(-c2ccc(Cl)cc2)c1C(=O)NC1CC1?
Answer: Ratio IC50 [4]: >5; IC50 [1]: 27.9 µM; Ki [3]: 0.34 µM; IC50 [2]: 3 µM

Question: Nc1sc(-c2ccc(F)cc2)c(-c2ccc(Cl)cc2)c1C(=O)N1CCCC1 was tested. Which IC50 [1] did it give?
Answer: Its IC50 is 20.4 µM.

Question: What about the Ki [3] of the same molecule?
Answer: Its Ki is 1.22 µM.

Question: What about the IC50 [2] of the same molecule?
Answer: The IC50 was 18.8 µM.

Question: With Nc1sc(-c2ccc(F)cc2)c(-c2ccc(Cl)cc2)c1C(=O)N1CCOCC1 as the molecule, how does the IC50 [1] read?
Answer: Its IC50 is 25.1 µM.

Question: What about the Ki [3] of the same molecule?
Answer: Its Ki is 0.22 µM.

Question: And the IC50 [2]?
Answer: The IC50 was 12.7 µM.

Question: How did the IC50 [1] turn out when Nc1sc(-c2ccc(F)cc2)c(-c2ccc(Cl)cc2)c1C(=O)NCc1ccccc1 was run?
Answer: The IC50 was 25.8 µM.

Question: And the Ki [3]?
Answer: The Ki was 0.6 µM.

Question: And the IC50 [2]?
Answer: The IC50 was 9.95 µM.

Question: With Nc1sc(-c2ccc(Br)cc2)c(-c2ccc(Cl)cc2)c1C(=O)NC1CC1 as the molecule, how does the IC50 [1] read?
Answer: Its IC50 is 37.3 µM.

Question: And the Ki [3]?
Answer: The Ki was 2.18 µM.

Question: What about the IC50 [2] of the same molecule?
Answer: Its IC50 is > 50 µM.

Question: For Nc1sc(-c2ccc(Br)cc2)c(-c2ccc(Cl)cc2)c1C(=O)NC1CCCCC1, which IC50 [1] is on record?
Answer: The IC50 was 28.4 µM.

Question: And the Ki [3]?
Answer: The Ki was 1.06 µM.

Question: What about the IC50 [2] of the same molecule?
Answer: The IC50 was 9.59 µM.

Question: With Nc1sc(-c2ccc(Br)cc2)c(-c2ccc(Cl)cc2)c1C(=O)N1CCCC1 as the molecule, how does the “Ratio IC50” value [4] read?
Answer: Its value is >5.

Question: And the IC50 [1]?
Answer: Its IC50 is 37.5 µM.

Question: And the Ki [3]?
Answer: Its Ki is 0.75 µM.

Question: What about the IC50 [2] of the same molecule?
Answer: Its IC50 is 7.46 µM.

Question: How did the “Ratio IC50” value [4] turn out when Nc1sc(-c2ccc(Br)cc2)c(-c2ccc(Cl)cc2)c1C(=O)N1CCOCC1 was run?
Answer: The value was >5.

Question: What about the IC50 [1] of the same molecule?
Answer: The IC50 was > 50 µM.

Question: What about the Ki [3] of the same molecule?
Answer: The Ki was 1.48 µM.

Question: And the IC50 [2]?
Answer: Its IC50 is 7.49 µM.

Question: Nc1sc(-c2ccc(Br)cc2)c(-c2ccc(Cl)cc2)c1C(=O)NCc1ccccc1 was tested. Which IC50 [1] did it give?
Answer: Its IC50 is > 50 µM.

Question: What about the Ki [3] of the same molecule?
Answer: The Ki was 0.76 µM.

Question: What about the IC50 [2] of the same molecule?
Answer: The IC50 was 18.7 µM.

Question: For Nc1sc(-c2ccc([N+](=O)[O-])cc2)c(-c2ccc(Cl)cc2)c1C(=O)NC1CC1, which Ki [5] is on record?
Answer: The Ki was “Not Active”.

Question: Which IC50 [1] does the source give for Nc1sc(-c2ccc([N+](=O)[O-])cc2)c(-c2ccc(Cl)cc2)c1C(=O)NC1CCCCC1 here?
Answer: The IC50 was 25.9 µM.

Question: What about the Ki [5] of the same molecule?
Answer: The Ki was “Not Active”.

Question: And the IC50 [2]?
Answer: The IC50 was 15 µM.

Question: What does the source list for Nc1sc(-c2ccc([N+](=O)[O-])cc2)c(-c2ccc(Cl)cc2)c1C(=O)N1CCCC1?
Answer: IC50 [1]: 42.6 µM; Ki [5]: Not Active; IC50 [2]: 10.7 µM

Question: Which Ki [5] does the source give for Nc1sc(-c2ccc([N+](=O)[O-])cc2)c(-c2ccc(Cl)cc2)c1C(=O)N1CCCCC1 here?
Answer: Its Ki is “Not Active”.

Question: For Nc1sc(-c2ccc([N+](=O)[O-])cc2)c(-c2ccc(Cl)cc2)c1C(=O)N1CCOCC1, which IC50 [1] is on record?
Answer: Its IC50 is > 50 µM.

Question: What about the Ki [5] of the same molecule?
Answer: The Ki was “Not Active”.

Question: And the IC50 [2]?
Answer: Its IC50 is 16.7 µM.

Question: How did the IC50 [1] turn out when Nc1sc(-c2ccc(Cl)cc2)c(-c2ccc(Cl)cc2)c1C(=S)NC1CC1 was run?
Answer: The IC50 was 22.1 µM.

Question: And the Ki [3]?
Answer: The Ki was 0.086 µM.

Question: And the IC50 [2]?
Answer: The IC50 was 8.28 µM.

Question: For Nc1sc(-c2ccc(Cl)cc2)c(-c2ccc(Cl)cc2)c1C(=S)NC1CCCC1, which IC50 [1] is on record?
Answer: Its IC50 is 29 µM.

Question: What about the Ki [3] of the same molecule?
Answer: Its Ki is 0.17 µM.

Question: What about the IC50 [2] of the same molecule?
Answer: Its IC50 is 22.1 µM.

Question: With Nc1sc(-c2ccc(Cl)cc2)c(-c2ccc(Cl)cc2)c1C(=S)NC1CCCCC1 as the molecule, how does the IC50 [1] read?
Answer: Its IC50 is 27.7 µM.

Question: What about the Ki [3] of the same molecule?
Answer: Its Ki is 0.32 µM.

Question: What about the IC50 [2] of the same molecule?
Answer: Its IC50 is 7.41 µM.

Question: Which results are given for CC(C)(C)NC(=S)c1c(N)sc(-c2ccc(Cl)cc2)c1-c1ccc(Cl)cc1?
Answer: IC50 [1]: 34 µM; Ki [3]: 0.58 µM; IC50 [2]: > 50 µM

Question: CCOC(=O)c1c(N)[nH]c(-c2ccc(Cl)cc2)c1-c1ccc(Cl)cc1 was tested. Which “Ratio IC50” value [4] did it give?
Answer: Its value is >5.

Question: What about the IC50 [1] of the same molecule?
Answer: The IC50 was 16.1 µM.

Question: And the Ki [3]?
Answer: The Ki was 1.24 µM.

Question: What about the IC50 [2] of the same molecule?
Answer: The IC50 was 2.53 µM.

Question: Nc1[nH]c(-c2ccc(Cl)cc2)c(-c2ccc(Cl)cc2)c1C(=O)NC1CC1 was tested. Which IC50 [1] did it give?
Answer: The IC50 was 19.3 µM.

Question: And the Ki [3]?
Answer: Its Ki is 0.53 µM.

Question: What about the IC50 [2] of the same molecule?
Answer: The IC50 was 4.62 µM.

Question: What does the source list for O=C1CC(c2ccccc2)c2c(sc(-c3ccc(Cl)cc3)c2-c2ccc(Cl)cc2)N1 (stereo unspecified)?
Answer: IC50 [1]: > 50 µM; IC50 [2]: 17.2 µM

Question: Which results are given for O=C1CC(c2cccs2)c2c(sc(-c3ccc(Cl)cc3)c2-c2ccc(Cl)cc2)N1 (stereo unspecified)?
Answer: IC50 [1]: > 50 µM; IC50 [2]: 20.2 µM

Question: Which results are given for O=C1CC(c2ccco2)c2c(sc(-c3ccc(Cl)cc3)c2-c2ccc(Cl)cc2)N1 (stereo unspecified)?
Answer: IC50 [1]: > 50 µM; IC50 [2]: 25.4 µM

Question: With Clc1ccc(-c2sc3ncnc(NC4CC4)c3c2-c2ccc(Cl)cc2)cc1 as the molecule, how does the IC50 [1] read?
Answer: Its IC50 is > 50 µM.

Question: And the IC50 [2]?
Answer: Its IC50 is 42.8 µM.

Question: For Clc1ccc(-c2sc3ncnc(NC4CCCCC4)c3c2-c2ccc(Cl)cc2)cc1, which IC50 [1] is on record?
Answer: The IC50 was > 50 µM.

Question: What about the IC50 [2] of the same molecule?
Answer: Its IC50 is > 50 µM.

Question: For Clc1ccc(-c2sc3ncnc(N4CCCCC4)c3c2-c2ccc(Cl)cc2)cc1, which IC50 [1] is on record?
Answer: Its IC50 is > 50 µM.

Question: What about the IC50 [2] of the same molecule?
Answer: Its IC50 is > 50 µM.

Question: Clc1ccc(-c2sc3ncnc(N4CCOCC4)c3c2-c2ccc(Cl)cc2)cc1 was tested. Which IC50 [1] did it give?
Answer: The IC50 was > 50 µM.

Question: What about the IC50 [2] of the same molecule?
Answer: The IC50 was > 50 µM.

Question: Which IC50 [1] does the source give for Nc1sc(-c2ccccc2)c(-c2ccc(Cl)cc2)c1C(=O)NC1CC1 here?
Answer: Its IC50 is 17.1 µM.

Question: What about the Ki [3] of the same molecule?
Answer: The Ki was 0.63 µM.

Question: And the IC50 [2]?
Answer: Its IC50 is 4.3 µM.

Question: What does the source list for Nc1sc(-c2ccccc2)c(-c2ccc(Cl)cc2)c1C(=O)N1CCCC1?
Answer: IC50 [1]: 22.2 µM; Ki [3]: 1.96 µM; IC50 [2]: 5.8 µM

Question: Which results are given for Nc1sc(-c2ccccc2)c(-c2ccc(Cl)cc2)c1C(=O)N1CCOCC1?
Answer: IC50 [1]: 29.3 µM; Ki [3]: 0.28 µM; IC50 [2]: 14.2 µM

Question: What does the source list for COc1ccc(C2=N[C@@H](c3ccc(Cl)cc3)[C@@H](c3ccc(Cl)cc3)N2C(=O)N2CCNC(=O)C2)c(OC(C)C)c1 [NUTLIN-3]?
Answer: IC50 [1]: 20 µM; IC50 [2]: 4.62 µM
